Drawing on ChEMBL document CHEMBL1129795, “2-Azetidinone cholesterol absorption inhibitors: structure-activity relationships on the heterocyclic nucleus” (1996), this text covers inhibition and Change for 45 compounds.

For orientation: inhibition means the drop in the measured response relative to a control, in per cent.

In assay [1] the target is T1, Sterol O-acyltransferase 1 (Rattus norvegicus) (UniProt O70536).
T1 sequence (whole entry): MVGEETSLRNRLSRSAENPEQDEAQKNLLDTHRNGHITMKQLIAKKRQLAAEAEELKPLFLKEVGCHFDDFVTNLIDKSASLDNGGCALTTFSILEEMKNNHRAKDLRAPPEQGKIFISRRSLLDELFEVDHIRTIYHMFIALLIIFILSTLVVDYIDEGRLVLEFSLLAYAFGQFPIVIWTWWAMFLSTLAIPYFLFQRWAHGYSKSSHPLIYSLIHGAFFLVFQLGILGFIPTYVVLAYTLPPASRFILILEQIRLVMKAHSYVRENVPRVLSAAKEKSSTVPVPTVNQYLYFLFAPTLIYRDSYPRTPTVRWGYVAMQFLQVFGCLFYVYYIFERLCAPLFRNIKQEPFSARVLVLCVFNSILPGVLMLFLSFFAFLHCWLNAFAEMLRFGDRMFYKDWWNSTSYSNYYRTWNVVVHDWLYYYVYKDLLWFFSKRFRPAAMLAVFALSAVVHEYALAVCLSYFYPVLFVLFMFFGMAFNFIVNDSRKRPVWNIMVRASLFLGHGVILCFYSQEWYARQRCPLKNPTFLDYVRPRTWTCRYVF
The experiment in a line: In vitro for inhibitory activity against Acyl coenzyme A:cholesterol acyltransferase 1 from rat liver microsomes at 50 uM. The method, boiled down: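 Rat liver microsomes were used to measure ACAT activity as the formation of cholesteryl [3H]oleate from cholesterol and [3H]oleoyl CoA. Results are given as percent inhibition at a single concentration.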
For orientation: Liver microsomes are vesicles of endoplasmic reticulum, rich in cytochrome P450 enzymes.

Assay [2] deals with Cricetinae gen. sp. Kind of assay: In vivo for cholesterol absorption inhibitory activity using 7-day cholesterol-fed hamster model (expressed as percent change in cholesteryl esters at 50 mg/kg/day). The format is functional, Cricetulus griseus. The method, boiled down: (§1)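 Hamsters were fed a high-cholesterol diet for 7 days and gavaged once daily with compound in 0.2 mL corn oil. On the last day, animals were sacrificed and hepatic and serum lipids were determined. Results are given as percent change in hepatic cholesteryl ester or serum cholesterol concentration versus diet-fed controls gavaged with corn oil without drug.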

For assay [3], the system named is Cricetinae gen. sp. The experiment in a line: In vivo cholesterol absorption inhibitory activity using 7-day cholesterol-fed hamster model (expressed as percent change in serum cholesterol at 50 mg/kg/day). The format is functional, Cricetulus griseus. The method, boiled down: as §1
For assay [4], the system named is Cricetinae gen. sp. Kind of assay: Compound was tested in vivo for Cholesterol absorption inhibitory activity by using 7-day cholesterol-fed hamster model.(change in % change in cholesteryl esters(tested at 50 mg/kg/day). The format is functional, Cricetulus griseus. The method, boiled down: as §1
The test system of assay [5] is Cricetinae gen. sp. Kind of assay: Compound was tested in vivo for Cholesterol absorption inhibitory activity by using 7-day cholesterol-fed hamster model.(change in serum cholesterol( tested at 50 mg/kg/day). The assay is classed as functional. The method, boiled down:
as §1

With `COc1ccc(N2C(=O)[C@H](CCCc3ccccc3)[C@H]2c2ccccc2)cc1`, the inhibition in assay [1] amounted to 22%. Further, the values for the Change in the assay on Cricetinae gen. sp. [2] and in the assay with Cricetinae gen. sp. [3] were -15% and -6%, respectively.

On to `CCC(=O)Oc1ccc(N2C(=O)[C@H](CCCc3ccccc3)[C@H]2c2ccc(OC)cc2)cc1`, for which the Change in the assay on Cricetinae gen. sp. [4] is given as -54%; in the assay with Cricetinae gen. sp. [5] it was -22%.

Take `COc1ccc(N2C(=O)[C@H](CCCc3ccccc3)[C@H]2c2ccc([N+](=O)[O-])cc2)cc1`: the inhibition in assay [1] was found to be 21%. The Change in the assay with Cricetinae gen. sp. [2] is 0%; in the assay with Cricetinae gen. sp. [3] it was -11%.

Regarding `COc1ccc(N2C(=O)[C@H](CCCc3ccccc3)[C@H]2c2ccc(CO)cc2)cc1`, the inhibition in assay [1] was -6%. For the same compound, the Change is reported as -46% with Cricetinae gen. sp. [2] and -21% with Cricetinae gen. sp. [3].

For the compound `COc1ccc(N2C(=O)[C@H](CCCc3ccccc3)[C@H]2c2cccc(OC)c2)cc1`, in assay [1], the inhibition was found to be 21%. Further, the Change is -24% with Cricetinae gen. sp. [2] and -17% with Cricetinae gen. sp. [3].

In the case of `COc1ccc(N2C(=O)[C@@H](CCCc3ccccc3)[C@H]2c2ccc(O)cc2)cc1`, the inhibition in assay [1] is 20%. Moreover, the values for the Change with Cricetinae gen. sp. [2] and in the assay on Cricetinae gen. sp. [3] were -75% and -31%, respectively.

On to `COc1ccc(N2C(=O)[C@H](CCCc3ccccc3)[C@H]2c2ccc(OC)c(OC)c2)cc1`, for which, in assay [1], the inhibition is 53%. Also, the values for the Change in the assay on Cricetinae gen. sp. [2] and in the assay on Cricetinae gen. sp. [3] were -33% and -11%, respectively.

Turning to `CCCCCCCCCC[C@H]1C(=O)N(c2ccc(OC)cc2)[C@@H]1c1ccc(OC)cc1`, the Change with Cricetinae gen. sp. [4] is recorded as -18%; in the assay with Cricetinae gen. sp. [5], 0%.

Consider `COc1ccc(N2C(=O)[C@H](CCCc3ccccc3)[C@H]2c2ccc(OC(C)C)cc2)cc1`, for which the inhibition in assay [1] came to 59%. In addition, the Change is on record as -94% with Cricetinae gen. sp. [2] and -38% in the assay on Cricetinae gen. sp. [3].

Take `COc1ccc(N2C(=O)[C@@H](CCCc3ccccc3)[C@H]2c2cccc(OC)c2)cc1`: the inhibition in assay [1] was determined as 39%. Also, the figures for the Change with Cricetinae gen. sp. [2] and in the assay on Cricetinae gen. sp. [3] were -54% and -19%, respectively.

Regarding `CCOc1ccc([C@@H]2[C@H](CCCc3ccccc3)C(=O)N2c2ccc(OC)cc2)cc1`, in assay [1], the inhibition amounted to 79%. In addition, the values for the Change in the assay on Cricetinae gen. sp. [2] and in the assay on Cricetinae gen. sp. [3] were -93% and -48%, respectively.

For the compound `COc1ccc(N2C(=O)[C@H](CCCc3ccccc3)[C@H]2c2ccc(O)cc2)cc1`, the inhibition in assay [1] came to 8%. For the same compound, the Change in the assay on Cricetinae gen. sp. [2] is reported as -48%; in the assay on Cricetinae gen. sp. [3], -16%.

Take `COc1ccc(N2C(=O)[C@H](CCCc3ccccc3)[C@H]2c2ccc(N)cc2)cc1`: in assay [1], the inhibition was determined as 63%. Further, the Change in the assay with Cricetinae gen. sp. [2] and with Cricetinae gen. sp. [3] was 0% throughout.

Take `CCCCCCCCCC[C@@H]1C(=O)N(c2ccc(OC)cc2)[C@@H]1c1ccc(OC)cc1`: the Change with Cricetinae gen. sp. [4] is given as -15%; in the assay on Cricetinae gen. sp. [5] it was 0%.

With `COc1ccc(N2C(=O)[C@H](CCCc3ccccc3)[C@H]2c2ccc(C)cc2)cc1`, in assay [1], the inhibition was found to be 18%. The Change in the assay with Cricetinae gen. sp. [2] is recorded as -21%; in the assay with Cricetinae gen. sp. [3], -20%.

As for `CC[C@]1(CCCc2ccccc2)C(=O)N(c2ccc(OC)cc2)[C@@H]1c1ccc(OC)cc1`, the Change in the assay with Cricetinae gen. sp. [2] and in the assay with Cricetinae gen. sp. [3] was 0% throughout.

As for `COc1ccc(N2C(=O)C(CCCc3ccccc3)C23c2ccc(OC)cc2-c2cc(OC)ccc23)cc1` (configuration not stated), the Change with Cricetinae gen. sp. [2] and in the assay on Cricetinae gen. sp. [3] was -22% in each case.

On to `COc1ccc([C@@H]2[C@@H](CCCc3ccccc3)C(=O)N2C)cc1`, for which the Change in the assay with Cricetinae gen. sp. [2] and with Cricetinae gen. sp. [3] was 0% throughout.

For the compound `CC[C@@]1(CCCc2ccccc2)C(=O)N(c2ccc(OC)cc2)[C@@H]1c1ccc(OC)cc1`, the Change with Cricetinae gen. sp. [2] and in the assay with Cricetinae gen. sp. [3] was 0% each time.

Take `COc1ccc([C@@H]2[C@H](CCCC3CCCCC3)C(=O)N2c2ccc(OC)cc2)cc1`: the Change is listed as -28% in the assay with Cricetinae gen. sp. [2] and 12% in the assay on Cricetinae gen. sp. [3].

On to `COc1ccc([C@H]2N(c3ccccc3)C(=O)[C@]2(F)CCCc2ccccc2)cc1`, for which the figures for the Change with Cricetinae gen. sp. [2] and with Cricetinae gen. sp. [3] were -17% and -10%, respectively.

For the compound `CC[C@@]1(c2ccccc2)C(=O)N(c2ccc(OC)cc2)[C@@H]1c1ccc(OC)cc1`, the Change in the assay on Cricetinae gen. sp. [2] is on record as -28%; with Cricetinae gen. sp. [3], 0%.

With `COc1ccc([C@@H]2[C@H](CCc3ccccc3)C(=O)N2c2ccc(OC)cc2)cc1`, the values for the Change in the assay with Cricetinae gen. sp. [2] and in the assay with Cricetinae gen. sp. [3] were -19% and 0%, respectively.

As for `COc1ccc([C@H]2NC(=O)[C@@H]2CCCc2ccccc2)cc1`, the Change in the assay on Cricetinae gen. sp. [2] and in the assay with Cricetinae gen. sp. [3] was 0% each time.

Take `COc1ccc(N2C(=O)[C@H](CCCc3ccccc3)[C@H]2c2ccc(SC)cc2)cc1`: the Change in the assay with Cricetinae gen. sp. [2] and with Cricetinae gen. sp. [3] was 0% each time.

`COc1ccc(C(=O)N2C(=O)[C@H](CCCc3ccccc3)[C@H]2c2ccc(OC)cc2)cc1`: the values for the Change in the assay on Cricetinae gen. sp. [2] and in the assay on Cricetinae gen. sp. [3] were 0% and -25%, respectively.

Consider `CCOc1ccc([C@@H]2[C@@H](CCCc3ccccc3)C(=O)N2c2ccc(OC)cc2)cc1`, for which the inhibition in assay [1] is 68%. The Change in the assay on Cricetinae gen. sp. [2] is on record as -98%; with Cricetinae gen. sp. [3] it was -52%.

Turning to `COc1ccc([C@@H]2[C@@H](CCCc3ccccc3)C(=O)N2c2ccc(C)c(C)c2)cc1`, the Change is reported as -39% in the assay with Cricetinae gen. sp. [2] and -21% with Cricetinae gen. sp. [3].

Consider `COc1ccc(N2C(=O)[C@H](CCCc3ccccc3)[C@H]2c2ccc(Oc3ccccc3)cc2)cc1`, for which the Change with Cricetinae gen. sp. [2] is listed as -77%; with Cricetinae gen. sp. [3] it was -37%.

As to `COc1ccc(N2C(=O)[C@@H](CCCc3ccccc3)[C@H]2c2ccc3c(c2)OCO3)cc1`, the Change in the assay with Cricetinae gen. sp. [2] and in the assay on Cricetinae gen. sp. [3] was 0% throughout.

As to `COc1ccc([C@@H]2[C@@H](CCCc3ccccc3)C(=O)N2c2ccc(Oc3ccccc3)cc2)cc1`, the Change is given as -49% with Cricetinae gen. sp. [2] and -28% in the assay with Cricetinae gen. sp. [3].

In the case of `COc1ccc(N2C(=O)[C@H](CCCc3ccccc3)[C@H]2c2ccc(OC(C)(C)C)cc2)cc1`, the Change is recorded as -80% in the assay on Cricetinae gen. sp. [2] and -26% in the assay on Cricetinae gen. sp. [3].

As to `COc1ccc(N2C(=O)[C@H](CCCc3ccccc3)[C@H]2c2ccc(O)c(O)c2)cc1`, the Change in the assay with Cricetinae gen. sp. [5] came out at 0%.

In the case of `COc1ccc([C@@H]2[C@@H](CCCCc3ccccc3)C(=O)N2c2ccc(OC)cc2)cc1`, the Change in the assay with Cricetinae gen. sp. [2] is recorded as -23%; in the assay on Cricetinae gen. sp. [3], -8%.

Consider `COc1ccc([C@H]2N(c3ccc(OC)cc3)C(=O)[C@@]2(Cc2ccccc2)c2ccccc2)cc1`, for which the Change in the assay on Cricetinae gen. sp. [2] and in the assay on Cricetinae gen. sp. [3] was 16% each time.

`COc1ccc(N2C(=O)[C@@H](CCCc3ccccc3)[C@H]2c2ccc(S)cc2)cc1`: the Change is 0% with Cricetinae gen. sp. [2] and -19% in the assay on Cricetinae gen. sp. [3].

Regarding `CCN1C(=O)[C@H](CCCc2ccccc2)[C@H]1c1ccc(OC)cc1`, the Change in the assay with Cricetinae gen. sp. [2] is -21%; with Cricetinae gen. sp. [3], -13%.

For the compound `COc1ccc([C@@H]2[C@@H](CCCCCCc3ccccc3)C(=O)N2c2ccc(OC)cc2)cc1`, the Change with Cricetinae gen. sp. [2] is -17%; with Cricetinae gen. sp. [3] it was -19%.

For `COc1ccc([C@H]2N(c3ccccc3)C(=O)[C@@]2(F)CCCc2ccccc2)cc1`, the Change with Cricetinae gen. sp. [2] is on record as -94%; in the assay with Cricetinae gen. sp. [3] it was -30%.

Take `COc1ccc(N2C(=O)[C@H](CCCc3ccccc3)[C@H]2c2ccc(S(C)(=O)=O)cc2)cc1`: the values for the Change in the assay on Cricetinae gen. sp. [2] and in the assay on Cricetinae gen. sp. [3] were -75% and -26%, respectively.

On to `COc1ccc([C@@H]2[C@@H](CCCc3ccccc3)C(=O)N2c2ccc(Cl)cc2)cc1`, for which the Change is given as -93% in the assay on Cricetinae gen. sp. [2] and -44% with Cricetinae gen. sp. [3].

Consider `COc1ccc([C@@H]2[C@@H](CCCc3ccccc3)C(=O)N2c2ccc(S(C)(=O)=O)cc2)cc1`, for which the results for the Change with Cricetinae gen. sp. [2] and in the assay with Cricetinae gen. sp. [3] were -39% and 0%, respectively.

In the case of `COc1ccc(N2C(=O)[C@H](CCCc3ccccc3)[C@H]2c2ccc(OC(F)(F)F)cc2)cc1`, the Change in the assay on Cricetinae gen. sp. [2] is listed as -29%; in the assay with Cricetinae gen. sp. [3], 0%.

As for `COc1ccc([C@@H]2[C@@H](CCCc3ccccc3)C(=O)N2c2ccc(OC(F)(F)F)cc2)cc1`, the figures for the Change in the assay on Cricetinae gen. sp. [2] and with Cricetinae gen. sp. [3] were -85% and -34%, respectively.

As for `COc1ccc([C@H]2N(c3ccc(OC)cc3)C(=O)C2(c2ccccc2)c2ccccc2)cc1`, the Change in the assay with Cricetinae gen. sp. [2] and in the assay on Cricetinae gen. sp. [3] was 0% in each case.
